# From PubChem BioAssay AID651628 (The Scripps Research Institute Molecular Screening Center, 2012)
# Active and inactive are the calls of the source.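 Rule for the calls: active = at least one off-target enzyme showing weaker fluorescent probe labeling in any proteome panel; inactive = no off-target enzyme affected in any panel.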
# System: Soluble Proteome
# Experiment: anti-target inhibition in MCF7 proteome, late-stage follow-up, selectivity assay for PAD4 inhibitor project, cell lysate, gel-based fluorescence, soluble and membrane fractions (AID 651628)
# Settings: CA-Rh gel-based ABPP, anti-target count, at 50 µM, hits give high values
# How it was run: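 System: MCF7 soluble or membrane proteome; amount: proteome protein concentration of 1 mg/ml; technique: in-gel fluorescence after SDS-PAGE; medium: DPBS; controls: DMSO-only reference; doses: compound at 10 or 50 µM; probe or stimulus: Chloroacetamide-rhodamine (CA-Rh) labelling probe, 10 µM; timing: compound pre-incubation 1 h, then probe labelling 1 h, both 25 °C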
row,Compound,number of anti-targets
1,NC1=CC(=O)c2ccc(-c3cccc(C(=O)O)n3)nc2C1=O,0 (inactive)
2,COC1=C(N)C(=O)c2nc(-c3nc(C(=O)O)c(C)c(-c4ccc(OC)c(OC)c4O)c3N)ccc2C1=O,0 (inactive)
3,COC1=CC(=O)c2nc(C#N)ccc2C1=O,> 5 (active)
4,O=C1C(O)=C(O)C(=O)c2ncccc21,3 (active)
5,COC1=C(Br)C(=O)c2ncccc2C1=O,> 5 (active)
6,COC(=O)c1cccc(-c2ccc3c(n2)C(=O)C(N)=CC3=O)n1,0 (inactive)
7,COC1=C(N)C(=O)c2ncccc2C1=O,0 (inactive)
8,NC1=CC(=O)c2cccnc2C1=O,0 (inactive)
9,COC(=O)c1cccc(-c2ccc3c(n2)C(=O)C(Br)=CC3=O)n1,0 (inactive)
10,COC1=C(Br)C(=O)c2nc(-c3ccccn3)ccc2C1=O,> 5 (active)
11,COC1=C(I)C(=O)c2nc(C#N)ccc2C1=O,> 5 (active)
12,O=C1C=C(Br)C(=O)c2ncccc21,> 5 (active)
13,COC(=O)c1nc(C(=O)OC)c(NC(C)=O)c(-c2ccccc2Br)c1C,0 (inactive)
14,NC1=CC(=O)c2ccc(-c3ccccn3)nc2C1=O,0 (inactive)
